How the values were obtained:
[1] = biological target: T1, Ornithine decarboxylase (Mus musculus) (UniProt P00860); assay: In vivo inhibition of ornithine de-carboxylase (ODC) activity induced by 12-0-tetradecanoylphorbol 13-acetate (TPA) in mouse skin; assay type: functional, organism-based
T1 sequence (whole entry): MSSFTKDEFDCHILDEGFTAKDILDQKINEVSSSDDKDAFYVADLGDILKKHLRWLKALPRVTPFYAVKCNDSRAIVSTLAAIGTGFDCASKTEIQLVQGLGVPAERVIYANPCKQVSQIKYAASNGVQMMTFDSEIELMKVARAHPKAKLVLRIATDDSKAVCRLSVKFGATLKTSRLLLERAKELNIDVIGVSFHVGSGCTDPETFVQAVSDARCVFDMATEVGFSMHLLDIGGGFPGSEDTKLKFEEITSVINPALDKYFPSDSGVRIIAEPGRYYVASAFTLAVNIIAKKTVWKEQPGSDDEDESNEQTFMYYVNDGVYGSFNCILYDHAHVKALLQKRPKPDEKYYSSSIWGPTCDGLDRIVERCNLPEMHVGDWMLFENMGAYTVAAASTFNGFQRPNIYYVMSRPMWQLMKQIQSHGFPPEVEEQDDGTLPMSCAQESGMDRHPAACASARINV
In short: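 Mouse-skin assay of TPA induction of ornithine decarboxylase, after Verma et al. Retinoid-treated groups are compared with TPA-induced controls. ODC activity is expressed as a percentage of control-group activity and averaged over the stated number of tests.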

[2] = biological target: T1, Ornithine decarboxylase (Mus musculus); assay: Inhibition of TPA-induced ODC activity as percentage of the average no. of papillomas / mouse in groups of control mice was determined using papilloma assay; assay type: functional; parameters: concentration or dose not given beside the values
In short: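 CD-1 female mice, shaved skin, initiated once with 51.2 μg DMBA in 0.2 mL acetone. From two weeks later, TPA 2 nmol in acetone twice weekly to the same area for 12–15 weeks. Tumors per mouse counted at the end, 10–15 mice per group. Group averages are expressed as a percentage of controls and averaged across experiments.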

Structure (SMILES)	Average [1]	Control [2]
COC(=O)/C=C(C)/C=C/C=C(C)/C=C/C1=C(C)C(=O)C(C/C=C/c2ccccc2)CC1(C)C (stereo unspecified)	31%	20%
C=CCC1CC(C)(C)C(/C=C/C(C)=C/C=C/C(C)=C/C(=O)OC)=C(C)C1=O (stereo unspecified)	56%	42%
CC1=C(/C=C/C(C)=C/C=C/C(C)=C/C(=O)O)C(C)(C)CCC1	8%	16%
CC1=C(/C=C/C(C)=C/C=C/C(C)=C/C(=O)O)C(C)(C)CC(C)(C)C1=O	26%	25%
COC(=O)/C=C(C)/C=C/C=C(C)/C=C/C1=C(C)C(=O)C(Cc2ccccc2)CC1(C)C (stereo unspecified)	56%	78%
CC1=C(/C=C/C(C)=C/C=C/C(C)=C/C(=O)O)C(C)(C)CC(C/C=C/c2ccccc2)C1=O (stereo unspecified)	23%	39%
C#CCC1CC(C)(C)C(/C=C/C(C)=C/C=C/C(C)=C/C(=O)O)=C(C)C1=O (stereo unspecified)	47%	64%
CC1=C(/C=C/C(C)=C/C=C/C(C)=C/C(=O)O)C(C)(C)CC(Cc2ccccc2)C1=O (stereo unspecified)	34%	38%
CC1=C(/C=C/C(C)=C/C=C/C(C)=C/C(=O)O)C(C)(C)CCC1=O (stereo in doubt; 3a)	17%	39%
C#CCC1CC(C)(C)C(/C=C/C(C)=C/C=C/C(C)=C/C(=O)OC)=C(C)C1=O (stereo unspecified)	34%	40%
COC(=O)/C=C(C)/C=C/C=C(C)/C=C/C1=C(C)C(=O)CCC1(C)C	18%	25%
CC1=C(/C=C/C(C)=C/C=C/C(C)=C/C(=O)O)C(C)(C)CC(C)C1=O (stereo unspecified)	26%	29%
CC1=C(/C=C/C(C)=C/C=C/C(C)=C/C(=O)Nc2ccc(O)cc2)C(C)(C)CCC1	60%	89%
COC(=O)/C=C(C)/C=C/C=C(C)/C=C/C1=C(C)C(=O)C(C)(C)CC1(C)C	22%	22%
CCC1CC(C)(C)C(/C=C/C(C)=C/C=C/C(C)=C/C(=O)O)=C(C)C1=O (stereo unspecified)	40%	57%
COC(=O)/C=C(C)/C=C/C=C(C)/C=C/C1=C(C)C(=O)C(C)CC1(C)C (stereo unspecified)	28%	27%
C=CCC1CC(C)(C)C(/C=C/C(C)=C/C=C/C(C)=C/C(=O)O)=C(C)C1=O (stereo unspecified)	68%	47%
CCC1CC(C)(C)C(/C=C/C(C)=C/C=C/C(C)=C/C(=O)OC)=C(C)C1=O (stereo unspecified)	31%	68%
